Bioassay records: PubChem, PCMD
An excerpt weighted towards active compounds, which were near 1% of everything screened.
Yeast tox – yeast growth toxicity, wild-type and mutant, primary screen, cytotoxicity control for eIF2B function restoration project, wild-type and eIF2Bepsilon R284H mutant, A595; S. cerevisiae wild-type growth, A595 turbidity, 16 h; growth inhibition, % at 25 µM (by protocol); 30,000 compounds, 0.3% hits; AID 685, 2007;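 active = mutant and wild-type yeast strains alike exhibit over 30% growth inhibition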
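Schedule: 16 h growth with compound, 30 °C. System: yeast, wild-type or eIF2Bepsilon-R284H mutant. Doses: one dose, 25 µM compound[…]. Buffer or medium: YPD. Signal: turbidity measured as absorbance at 595 nm. Read-out basis: growth inhibition (%) versus cell controls and blanks.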
eIF2B yeast act – GCN4-lacZ reporter reduction in eIF2B-epsilon mutant yeast, primary screen, S. cerevisiae, eIF2B-epsilon R284H, Beta-Glo luminescence; inhibition, % at 25 µM (by protocol); 27,000 compounds, 0.91% hits;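 active = mutant luminescence inhibited past about 50% while wild type luminescence and mutant growth stay under set limits, limit read from the data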
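Assay system: yeast eIF2B-epsilon R284H mutant carrying GCN4–beta-galactosidase fusion / Buffer or medium: YPD / Incubation: 16 h growth with compound at 30 °C, 90 min Beta-Glo step / Detection: Beta-Glo luminescence after Z-buffer lysis, growth by 595 nm absorbance / Read-out: % inhibition of reporter signal and growth versus controls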
Of the large screens only hits and unclear results are named; the others gave an inactive call; ! = not active in a repeat.

Cc1cccc(-c2nnc(SCC#N)n2Cc2ccccc2)c1	eIF2B yeast act 64
Cc1nn(Cc2ccccc2)c(C)c1NC(=O)CSc1nc2sc3c(c2c(=O)n1C)CCC3	none
Cc1cc2ncn(C(=O)N3CCCCCC3)c2cc1C	none
CCOC(=O)C[n+]1c(C)ccc2c1CCC2	none
CC1=C(C)/C(=N\OS(=O)(=O)c2ccccc2)C=CC1=O	Yeast tox 100
COc1ccc(S(=O)(=O)N2CCCCC2C(=O)O)cc1 (centres undefined)	none
CCOC(=O)CSc1nc2ccccc2n1CC(=O)NC(C)(C)C	none
CCOC(=O)c1sc(C)c(C(=O)NCC(C)(C)CN(C)C)c1N	none
Cc1ccnc(NS(=O)(=O)c2ccc(NC(=O)c3c(-c4ccccc4Cl)noc3C)cc2)n1	none
CC1(C)CC(=O)c2cc(OCC(=O)NCCCN3CCN(c4ccccc4F)CC3)ccc2O1	eIF2B yeast act 52
CCOC(=O)C1=C(N)N2C(=O)C(C)SC2=C(C(=O)OCC)C1c1ccccc1 (centres undefined)	none
CN(C)S(=O)(=O)c1ccc(NC(=O)c2c(F)cccc2Cl)cc1	none
c1ccc(CNn2nnnc2-c2ccccc2)cc1	none
O=c1c2ccccc2c(C=NCCc2ccccc2)c(O)n1Cc1ccccc1	none
COc1cc(C(=O)Nc2sc(C(=O)N3CCOCC3)c(C)c2C#N)cc(OC)c1OC	none
O=S1(=O)CC(O)C(N2CCCCC2)C1 (centres undefined)	none (no result: eIF2B yeast act)
CN1CCN(C2=Cc3ccccc3Sc3cc(F)c(F)cc32)CC1	Yeast tox 94
Cc1cc(N2CCC(C)CC2)n2nc(C)c(-c3ccccc3)c2n1	none
Cc1[nH][nH]c(=O)c1C(c1ccc(-c2ccc(Cl)c(Cl)c2)o1)c1c(C)[nH][nH]c1=O	Yeast tox 46
CN1CCC(N(C)C(=O)CCc2nc3ccccc3c(=O)[nH]2)CC1	none (no result: eIF2B yeast act)
CCCCN(C(=O)Cn1nnc2ccccc21)C(C(=O)NCCOC)c1ccccc1 (centres undefined)	eIF2B yeast act 57
CCOC(=O)C1=C(c2ccccc2)N=C2SCC(=O)N2C1c1ccc(OC)c(OC)c1 (centres undefined)	none
COC(=O)c1nn(-c2ccc3c(c2)CCN3C(C)=O)cc1O	eIF2B yeast act 77
COc1cc(OC)cc(-n2nc(C(=O)N3CC(C)CC(C)C3)c3ccccc3c2=O)c1 (centres undefined)	none
O=C(CCS(=O)CCC(=O)NCc1ccccc1)NCc1ccccc1	eIF2B yeast act 55
C=CCn1c(N)cc(=O)nc1SCC(=O)Nc1ccccc1	eIF2B yeast act 58
CN1CCN(CCC(=O)N2c3ccccc3Sc3ccc(Cl)cc32)CC1	none
CCn1c(SCc2cccc(C)c2)nnc1-c1ccc(C)cc1	none
CN1/C(=C/C2CC(=O)N(c3ccc([N+](=O)[O-])cc3)C2=O)C(C)(C)c2ccccc21 (centres undefined)	none (no result: eIF2B yeast act)
COc1ccc(OC)c(NC(=O)Nc2ccc(Cl)cc2)c1	none (no result: eIF2B yeast act)
CCOC(=O)C1=C(c2ccccc2)N(C)C(=O)NC1c1ccc(O)c(OC)c1 (centres undefined)	eIF2B yeast act 50
CCOC(=O)C1=C(N)N2C(=O)C(C)SC2=C(C(=O)OC)C1c1ccccc1OC (centres undefined)	Yeast tox 69 (no result: eIF2B yeast act)
COCCN(C(=O)CNC(=O)c1ccco1)C(C(=O)NC1CCCC1)c1cccs1 (centres undefined)	none
Cc1cc(=O)[nH]c(N=N/C(=N/Nc2ccc(O)cc2)c2ccccc2)n1	eIF2B yeast act 50
Cc1ccc(N2C(=O)C3C4C=CC(C4)C3C2=O)cc1C (centres undefined)	none
CN1CCN(c2nc(N3CCN(CCO)CC3)nc3ccccc23)CC1	eIF2B yeast act 55
O=C(CCS(=O)NCc1ccccc1)NCc1ccccc1 (centres undefined)	none
Cn1cc(Br)c(C(=O)N2CCN(c3cccc(Cl)c3)CC2)n1	none
